The source of these data is ChEMBL document CHEMBL1131058, “Studies on quinazolines and 1,2,4-benzothiadiazine 1,1-dioxides. 8.1, 2 synthesis and pharmacological evaluation of tricyclic fused quinazolines and 1,2,4-benzothiadiazine 1,1-dioxides as potential alpha1-adrenoceptor antagonists” (J Med Chem, 1998).

Structures are written as SMILES.

The target of assay [1] is Serotonin 1 (5-HT1) receptor (Rattus norvegicus) (UniProt P28564+P30940+P19327+P28565). Description: Compound is evaluated for binding affinity towards 5-hydroxytryptamine 1 receptor using [3H]5-HT in rat brain cortex at 10 uM. In kind it is tissue-based. The method in brief:
(§1)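 Radioligand competition binding was done by an outside contract lab (Pan Lab). Inhibition constants (Ki) were derived from displacement of the stated tritiated ligand. Each compound was tested at 10 µM. Where inhibition at that concentration stayed below 50%, no Ki was reported.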

For assay [2], the target named is T1, 5-hydroxytryptamine receptor 1A (Rattus norvegicus, UniProt P19327).
T1 sequence (P19327 whole entry): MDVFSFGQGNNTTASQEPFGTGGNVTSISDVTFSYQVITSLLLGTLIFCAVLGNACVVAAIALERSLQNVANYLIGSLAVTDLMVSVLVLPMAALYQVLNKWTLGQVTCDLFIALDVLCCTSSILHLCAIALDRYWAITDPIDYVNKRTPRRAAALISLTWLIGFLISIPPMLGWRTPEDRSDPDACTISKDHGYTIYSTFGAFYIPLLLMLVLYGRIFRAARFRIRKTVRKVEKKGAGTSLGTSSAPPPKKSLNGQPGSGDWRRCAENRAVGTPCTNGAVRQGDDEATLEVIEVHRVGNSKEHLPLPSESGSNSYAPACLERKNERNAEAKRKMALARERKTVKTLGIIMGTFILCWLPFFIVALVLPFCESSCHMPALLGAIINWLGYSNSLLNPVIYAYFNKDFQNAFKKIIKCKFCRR
Description: Compound is evaluated for binding affinity towards 5-hydroxytryptamine 1A receptor using [3H]-8-OH- -DPAT in rat brain cortex. In kind it is tissue-based. The essentials:
(§2)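 Contract radioligand competition binding. Sources: 5-HT1 and 5-HT1A in rat brain cortex; 5-HT2 and σ2 in rat brain; σ in guinea pig brain; D2, rhD2 and rhD3 in CHO cells with [³H]spiperone; H1 in guinea pig lung with [³H]pyrilamine. Inhibition constants reported; no constant given where inhibition at 10 µM was below 50%.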

In assay [3] the target is Serotonin 2 (5-HT2) receptor (Rattus norvegicus, UniProt P30994+P08909+P14842). As to the kind of experiment: Compound is evaluated for binding affinity towards 5-hydroxytryptamine 2 receptor using [3H]ketanserin in rat brain. In kind it is tissue-based. The essentials: as §2
In assay [4] the target is T2, Alpha-1A adrenergic receptor (Rattus norvegicus, UniProt P43140).
T2 sequence (P43140 whole entry): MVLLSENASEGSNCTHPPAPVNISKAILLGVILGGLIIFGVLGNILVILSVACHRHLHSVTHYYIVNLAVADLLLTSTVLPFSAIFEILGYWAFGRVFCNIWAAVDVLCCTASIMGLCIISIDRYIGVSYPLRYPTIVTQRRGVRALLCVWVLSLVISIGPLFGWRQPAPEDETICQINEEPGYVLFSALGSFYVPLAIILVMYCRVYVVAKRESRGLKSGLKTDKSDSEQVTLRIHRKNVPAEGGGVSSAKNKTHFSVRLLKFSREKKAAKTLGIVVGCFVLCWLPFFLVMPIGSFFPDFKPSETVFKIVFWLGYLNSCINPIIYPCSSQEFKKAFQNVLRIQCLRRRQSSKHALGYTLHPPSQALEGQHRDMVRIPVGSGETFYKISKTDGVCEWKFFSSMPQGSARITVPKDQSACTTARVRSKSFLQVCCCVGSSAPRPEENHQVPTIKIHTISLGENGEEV
Description: Displacement of [3H]prazosin from Alpha-1A adrenergic receptor of rat submaxillary gland membranes. In kind it is cell membranes, Membrane. The method in brief: (§3)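 Triplicate competition binding against 0.2-0.25 nM [³H]prazosin in Tris buffer pH 7.4, 30 min at room temperature. Competitor range 0.1-200 nM. Nonspecific binding defined with 10 µM phentolamine. Reaction stopped by GF/B filtration with two cold Tris washes. Membrane protein 300-400 µg per assay. Ki calculated from the data; mean ± SEM of 3-6 experiments.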
For orientation: Displacement assays read how much labelled ligand stays bound in the presence of the test substance.

Assay [5] has as its target T3, Alpha-1B adrenergic receptor (Rattus norvegicus, UniProt P15823).
T3 sequence (P15823 whole entry): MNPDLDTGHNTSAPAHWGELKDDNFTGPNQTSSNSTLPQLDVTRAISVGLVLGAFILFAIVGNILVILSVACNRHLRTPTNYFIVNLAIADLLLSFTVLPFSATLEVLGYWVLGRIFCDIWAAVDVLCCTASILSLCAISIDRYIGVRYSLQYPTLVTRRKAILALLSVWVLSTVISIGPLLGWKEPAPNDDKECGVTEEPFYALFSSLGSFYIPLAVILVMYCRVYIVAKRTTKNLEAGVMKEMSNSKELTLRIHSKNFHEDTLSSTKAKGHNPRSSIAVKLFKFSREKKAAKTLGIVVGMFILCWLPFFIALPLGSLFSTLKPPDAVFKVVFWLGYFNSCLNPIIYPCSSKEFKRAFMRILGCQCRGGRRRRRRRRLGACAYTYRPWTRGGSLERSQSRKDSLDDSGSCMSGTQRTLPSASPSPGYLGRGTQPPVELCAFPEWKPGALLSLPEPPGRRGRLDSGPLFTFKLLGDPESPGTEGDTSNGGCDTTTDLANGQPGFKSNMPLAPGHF
Description: Displacement of [3H]prazosin from Alpha-1B adrenergic receptor of rat liver membrane. The method in brief:
as §3

Assay [6] concerns the target T4, D(2) dopamine receptor (Homo sapiens, UniProt P14416). Description: Compound is evaluated for binding affinity towards Dopamine receptor D2 using [3H]spiperone in CHO cells. In kind it is cell-based. The essentials:
as §2

Assay [7] deals with T4, D(2) dopamine receptor. Description: Compound is evaluated for binding affinity towards recombinant human Dopamine receptor D2 using [3H]spiperone in CHO cells. In kind it is cell-based. The essentials:
as §2

In assay [8] the target is T5, D(3) dopamine receptor (Homo sapiens, UniProt P35462). As to the kind of experiment: Compound is evaluated for binding affinity towards recombinant human Dopamine receptor D3 using [3H]spiperone in CHO cells. In kind it is cell-based. The method in brief: as §2
T5 sequence (P35462 whole entry): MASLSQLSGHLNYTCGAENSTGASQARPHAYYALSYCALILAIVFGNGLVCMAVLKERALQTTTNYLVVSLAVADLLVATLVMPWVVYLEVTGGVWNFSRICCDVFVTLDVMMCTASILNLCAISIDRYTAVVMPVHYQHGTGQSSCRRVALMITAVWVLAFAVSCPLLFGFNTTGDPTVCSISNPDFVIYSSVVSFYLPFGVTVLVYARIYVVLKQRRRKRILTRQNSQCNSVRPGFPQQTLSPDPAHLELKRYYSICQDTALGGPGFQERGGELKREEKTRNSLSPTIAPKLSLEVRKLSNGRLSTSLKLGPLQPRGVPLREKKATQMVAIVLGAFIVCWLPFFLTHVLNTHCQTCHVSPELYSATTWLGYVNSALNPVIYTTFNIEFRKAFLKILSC
The next assay addresses Histamine H1 receptor (Cavia porcellus, UniProt P31389). Description: Compound is evaluated for binding affinity towards Histamine H1 receptor using [3H]pyrilamine in guinea pig lung. In kind it is tissue-based. The method in brief: as §2
In assay [9] the target is Sodium channel alpha subunits; brain (Types I, II, III) (Rattus norvegicus) (UniProt P04775+P04774+P08104). Description: Displacement of [3H]batrachotoxin from rat brain sodium channel at 10 uM. In kind it is tissue-based. The essentials:
as §1

Assay [10] deals with Sigma 2 receptor. As to the kind of experiment: (§4) Binding affinity towards Sigma 2 receptor using [3H]ifenprodil in rat brain. In kind it is tissue-based. To be noted: concentration not given here. The essentials:
as §1

Assay [11] can be described thus: Selectivity ratio for binding affinity towards alpha2 and alpha-1 adrenoceptors. The essentials:
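Ratio of α2 Ki ([³H]clonidine binding) to α1 Ki ([³H]prazosin binding), both measured in rat cortical membrane competition assays.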

For assay [12], the target named is Alpha-2A adrenergic receptor (Homo sapiens) (UniProt P08913). As to the kind of experiment: Compound is evaluated for binding affinity towards Alpha-2A adrenergic receptor using [3H]MK912 at 10 uM.
Assay [13] concerns the target Alpha-2B adrenergic receptor (Homo sapiens) (UniProt P18089). Description: Compound is evaluated for binding affinity towards Alpha-2B adrenergic receptor using [3H]yohimbine at 10 uM.
Assay [14] concerns the target Serotonin 1 (5-HT1) receptor (Rattus norvegicus, UniProt P28564+P30940+P19327+P28565). Description: Compound is evaluated for binding affinity towards 5-hydroxytryptamine 1 receptor using [3H]5-HT in rat brain cortex. In kind it is tissue-based. The essentials: as §2
For assay [15], the target named is T4, D(2) dopamine receptor. Description: Compound is evaluated for binding affinity towards Dopamine receptor D2 using [3H]spiperone in CHO cells at 10 uM. In kind it is cell-based.
Assay [16] has as its target T5, D(3) dopamine receptor. Description: Compound is evaluated for binding affinity towards recombinant human Dopamine receptor D3 using [3H]spiperone in CHO cells at 10 uM. In kind it is cell-based. The essentials:
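Single-concentration screen at 10 µM in contract radioligand binding assays. Records whether inhibition of specific radioligand binding stayed below 50%.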

In assay [17] the target is Sodium channel alpha subunits; brain (Types I, II, III) (Rattus norvegicus, UniProt P04775+P04774+P08104). Description: Displacement of [3H]batrachotoxin from rat brain sodium channel. In kind it is tissue-based. The method in brief: as §1
Assay [18] deals with Sigma 2 receptor. Described as §4. In kind it is tissue-based. The essentials: as §2
The target in assay [19] is T6, Alpha-2A adrenergic receptor (Homo sapiens, UniProt P08913).
T6 sequence (P08913 whole entry): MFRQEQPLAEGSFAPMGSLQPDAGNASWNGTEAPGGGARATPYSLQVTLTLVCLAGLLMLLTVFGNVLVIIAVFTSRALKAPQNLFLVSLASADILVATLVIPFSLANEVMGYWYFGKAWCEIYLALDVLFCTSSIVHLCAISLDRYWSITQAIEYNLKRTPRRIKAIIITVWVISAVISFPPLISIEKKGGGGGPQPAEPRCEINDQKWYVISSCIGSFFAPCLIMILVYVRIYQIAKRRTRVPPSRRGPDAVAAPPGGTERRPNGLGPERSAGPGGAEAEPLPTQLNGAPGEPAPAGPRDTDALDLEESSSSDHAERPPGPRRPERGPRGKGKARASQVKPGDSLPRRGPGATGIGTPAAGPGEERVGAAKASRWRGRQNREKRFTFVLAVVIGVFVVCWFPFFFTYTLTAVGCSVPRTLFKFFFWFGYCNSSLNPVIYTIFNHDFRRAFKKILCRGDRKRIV
As to the kind of experiment: Compound is evaluated for binding affinity towards Alpha-2A adrenergic receptor using [3H]MK912.

In assay [20] the target is T7, Alpha-2B adrenergic receptor (Homo sapiens, UniProt P18089).
T7 sequence (P18089 whole entry): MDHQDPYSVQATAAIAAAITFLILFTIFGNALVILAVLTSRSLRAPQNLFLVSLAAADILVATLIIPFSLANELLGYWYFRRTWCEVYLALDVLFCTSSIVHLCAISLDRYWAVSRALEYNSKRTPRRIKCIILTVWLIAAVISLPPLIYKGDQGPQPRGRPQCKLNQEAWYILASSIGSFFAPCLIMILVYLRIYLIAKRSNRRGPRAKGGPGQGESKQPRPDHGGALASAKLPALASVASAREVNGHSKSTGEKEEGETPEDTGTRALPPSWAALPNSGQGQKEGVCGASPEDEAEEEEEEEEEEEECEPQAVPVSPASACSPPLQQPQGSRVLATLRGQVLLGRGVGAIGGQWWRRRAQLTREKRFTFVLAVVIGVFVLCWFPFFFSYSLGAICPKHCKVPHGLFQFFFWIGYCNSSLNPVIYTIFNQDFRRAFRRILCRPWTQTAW
Description: Compound is evaluated for binding affinity towards Alpha-2B adrenergic receptor using [3H]yohimbine.

T4 sequence (P14416 whole entry): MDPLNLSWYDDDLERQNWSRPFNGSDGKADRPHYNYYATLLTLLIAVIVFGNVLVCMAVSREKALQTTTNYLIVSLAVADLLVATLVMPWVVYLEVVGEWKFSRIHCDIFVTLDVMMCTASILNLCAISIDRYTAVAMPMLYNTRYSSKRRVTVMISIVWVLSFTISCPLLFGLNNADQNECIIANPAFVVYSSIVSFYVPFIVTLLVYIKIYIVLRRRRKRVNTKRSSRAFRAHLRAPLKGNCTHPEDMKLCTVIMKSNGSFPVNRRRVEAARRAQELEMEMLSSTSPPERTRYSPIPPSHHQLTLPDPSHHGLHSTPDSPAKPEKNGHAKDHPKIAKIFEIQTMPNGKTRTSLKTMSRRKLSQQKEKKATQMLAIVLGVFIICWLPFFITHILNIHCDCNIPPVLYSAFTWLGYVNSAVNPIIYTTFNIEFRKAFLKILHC
Sequence of Histamine H1 receptor (P31389 whole entry): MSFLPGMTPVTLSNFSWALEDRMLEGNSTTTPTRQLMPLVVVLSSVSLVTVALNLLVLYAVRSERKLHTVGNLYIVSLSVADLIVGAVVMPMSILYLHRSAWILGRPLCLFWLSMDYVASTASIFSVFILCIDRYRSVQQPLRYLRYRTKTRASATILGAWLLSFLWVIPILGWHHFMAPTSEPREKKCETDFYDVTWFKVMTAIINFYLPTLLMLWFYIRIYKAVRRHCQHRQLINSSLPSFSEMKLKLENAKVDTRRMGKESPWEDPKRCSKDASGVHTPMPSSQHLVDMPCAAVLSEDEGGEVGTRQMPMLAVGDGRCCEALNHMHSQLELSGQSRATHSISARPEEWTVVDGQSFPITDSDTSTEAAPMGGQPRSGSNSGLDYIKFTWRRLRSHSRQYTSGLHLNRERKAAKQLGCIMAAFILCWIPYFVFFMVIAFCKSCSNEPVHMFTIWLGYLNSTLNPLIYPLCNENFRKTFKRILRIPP

On to `COc1ccccc1N1CCN(CC2CN=C3c4ccccc4NC(=O)N32)CC1` (stereo not drawn), for which the inhibition (in assay [1]; in [9]; with Sigma 2 receptor [10]; in assay [12]; in [13]) was under 50% throughout. Moreover, the Ki (usually a dissociation constant, usually derived from enzyme kinetics or from competition with a known ligand) turned out to be 155 nM in assay [2]; 377 nM in assay [3]; 0.26 nM in [4]; 0.67 nM in [5]; 158 nM at D(2) dopamine receptor [6]; 239 nM on D(2) dopamine receptor [7]. The results for the Ki at D(3) dopamine receptor [8] and on Histamine H1 receptor were 985 nM and 2320 nM, respectively. Besides, the Ratio in assay [11] was found to be 2820.

As to `COc1ccccc1N1CCN(CCn2c(=O)[nH]c3ccccc3c2=O)CC1`, the Ki in [14] came out at 1510 nM; in assay [2] it was 16 nM; in [3], 180 nM; in assay [4], 0.5 nM; in assay [5], 1.1 nM; on D(2) dopamine receptor [7], 132 nM. In addition, the Ki on D(2) dopamine receptor [15] was found to be 32 nM; on D(3) dopamine receptor [16], 73 nM; on Histamine H1 receptor, 685 nM; in assay [17], 3.68 µM; on Sigma 2 receptor [18], 2500 nM; in assay [19], 1810 nM. This compound showed a Ki in assay [20] of 56 nM. Further, the Ratio in assay [11] came out at 6400.
